Calls of active or inactive are those of the source. The calls are words filed in the database; no cut-off is given here.
Legend:
[1] = tested on: Salmonella enterica subsp. enterica; experiment: Antibacterial activity against Salmonella enteritidis ATCC 13076 up to 100 ug/disk after 24 hrs by agar well diffusion method; format: functional, organism-based; details: Salmonella enterica subsp. enterica serovar Enteritidis, in the assay text read “paper disk diffusion method” for “agar well diffusion method”
Method in brief: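 S. enteritidis ATCC13076 grown in LB broth 24 h at 37 °C. Broth culture (0.3 mL) mixed into 0.7% LB soft agar and layered over 1.5% LB hard agar. Compound applied to 8 mm paper disks at 2 μg/μL, tested up to 100 μg/disk. Ampicillin (5 μg/μL) and solvent served as controls. Plates incubated 24 h at 37 °C.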

RAW264.7 [2] = experiment: Antiinflammatory activity in LPS-stimulated mouse RAW264.7 cells assessed as inhibition of COX2 protein expression at 10 uM after 16 hrs by immunoblot analysis relative to control; format: functional
Method in brief: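 RAW 264.7 macrophages (ATCC TIB-71) stimulated with E. coli LPS (0.01 μg/mL) for 16 h with or without compound. Cells washed in ice-cold PBS, lysed, and spun at 20,000g for 30 min at 4 °C. Equal protein loaded for SDS-PAGE and transferred to PVDF. Blots probed 180 min with anti-iNOS or anti-COX-2 (1:1000) and detected by ECL. Levels expressed relative to LPS-only cells. CAPE 10 µM used as reference.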

RAW264.7 [3] = experiment: Antiinflammatory activity in LPS-stimulated mouse RAW264.7 cells assessed as iNOS protein expression at 10 uM after 16 hrs by immunoblot analysis relative to control; details: RAW264.7, 16 h
Human betaherpesvirus 5 = experiment: Inhibition of HCMV UL76 encoded endonuclease expressed in Escherichia coli BL21 (DE3)-RIL assessed as inhibition of supercoiled double stranded phi X 174 bacteriophage DNA cleavage after 1 hr by agarose gel electrophoresis
Method in brief: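 Calmodulin-tagged HCMV UL76 endonuclease purified from E. coli BL21-codon DE3-RIL carrying pCBP-UL76. Serially diluted compound incubated with 1 µg CsCl-purified supercoiled dsDNA φX174, reaction buffer and enzyme at 37 °C for 1 h. Products resolved on 1% agarose gel. IC50 is the concentration giving 50% inhibition of substrate cleavage.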

RAW264.7 [4] = experiment: Antiinflammatory activity in LPS-stimulated mouse RAW264.7 cells assessed as COX2 protein expression at 10 uM after 16 hrs by immunoblot analysis relative to control; details: RAW264.7, 16 h

| Structure (SMILES) | inhibition [1] | inhibition (RAW264.7 [2]) | iNOS protein level (% of LPS control) at 10 µM (RAW264.7 [3]) [%] | inhibition (Human betaherpesvirus 5) | COX-2 protein level (% of LPS control) at 10 µM (RAW264.7 [4]) [%] | Activity (RAW264.7 [2]) |
| --- | --- | --- | --- | --- | --- | --- |
| C=C1C(=O)O[C@@H]2[C@@H]1C[C@H]1O[C@]1(COC(C)=O)CC/C=C(\C)[C@@H](O)C/C=C(\C)[C@H]2OC(C)=O (relative stereo) [DURUMOLIDE I] | inactive | inactive | 6.2 | inactive | – | – |
| C=C1C(=O)O[C@H]2C/C(C)=C/CC/C(C)=C/CC[C@](O)(COC(C)=O)[C@@H](O)C[C@H]12 [DURUMOLIDE F] | inactive | – | 0.8 | inactive | 47.8 | – |
| C=C1C(=O)O[C@H]2C/C(C)=C/CC/C(C)=C/CC[C@@]3(CO)O[C@@H]3C[C@H]12 [SINULAROLIDE D] | inactive | inactive | 2.2 | inactive | – | – |
| C=C1C(=O)O[C@H]2C(=O)/C(C)=C/CC/C(C)=C/CC[C@@]3(C=O)O[C@@H]3C[C@H]12 (relative stereo) [DURUMOLIDE L] | inactive | inactive | 1.2 | inactive | – | – |
| C=C1C(=O)O[C@@H]2[C@@H]1C[C@H](OC(C)=O)[C@@](O)(COC(C)=O)CC/C=C(\C)CC/C=C(\C)[C@H]2OC(C)=O (relative stereo) [DURUMOLIDE H] | inactive | – | 22.6 | inactive | – | inactive |
| C=C1C(=O)O[C@@H]2[C@@H]1C[C@H](OC(C)=O)[C@@](O)(COC(C)=O)CC/C=C(\C)CC/C=C(\C)[C@H]2O (relative stereo) [DURUMOLIDE G] | inactive | inactive | 7.3 | inactive | – | – |
| O=C(/C=C/c1ccc(O)c(O)c1)OCCc1ccccc1 [CAFFEIC ACID PHENETHYL ESTER] | – | – | 1.5 | – | 70.2 | – |
| C=C1C(=O)O[C@@H]2[C@@H]1C[C@H]1O[C@]1(C)CC/C=C(\C)CC/C=C(\C)[C@H]2O [DURUMOLIDE J] | inactive | inactive | 0.1 | inactive | – | – |
| C=C1C(=O)O[C@H]2C(=O)/C(C)=C/CC/C(C)=C/CC[C@@]3(CO)O[C@@H]3C[C@H]12 (relative stereo) [DURUMOLIDE K] | inactive | – | 5.7 | inactive | 71.6 | – |
